Source: PubChem BioAssay (Broad Institute)
XiGFP reactiv – reactivates the inactive X chromosome in mouse fibroblasts. XiGFP mouse fibroblasts, % GFP-positive cells imaging, 3 d; cells co-treated with 5-aza-dC sensitizer; scaled so ellipticine positive control = 100%. activation, % at 7.58 µM. 0.055% of 360,000 active;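 active means mean normalized replicate activation at least 10% and every replicate at or above 10%; inconclusive means only one of the two criteria met; inactive means mean below 10% and not all replicates reach 10%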;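 further: 0% = median of on-plate neutral control wells and 100% = ellipticine 6 µM median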
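System: XiGFP fibroblasts, SV40-immortalized. Medium: DMEM plus 5-aza-dC sensitizer. Doses: single point. Timing: 3 d treatment, 15 min room-temperature fixation. Control set: ellipticine 6 µM.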
Casp6 inh – blocks human caspase-6 cleavage activity. P55212. inhibition, % at 12.5 µM. 0.53% of 350,000 active. purified caspase-6, Z-VEID-R110 cleavage fluorescence. AID 686996;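 active means mean inhibition across replicates at least about 35%, with every replicate also reaching that limit, limit read from the data; inconclusive means only one of the two criteria met; inactive means neither criterion met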;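 further: 0% = median of neutral control wells and 100% = no fluorescence left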
RAD52 inh – RAD52 (human) annealing inhibition; inhibition, % at 18.7 µM; recombinant RAD52 DNA annealing, FRET fluorescence; P43351; 0.46% of 360,000 active; AID 651710;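 active means every replicate showing at least 50% inhibition; inconclusive means mean inhibition at least 50% but not in every replicate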
AF4-AF9 inh – MLL-AF4/AF9 protein interaction inhibition | AlphaScreen, biotin-AF4 peptide binding to FLAG-AF9 | inhibition, % at 10 µM | 0.47% of 350,000 active;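 active means every replicate reaching a set inhibition limit, whatever the replicate mean, cut at about 25% in these data; inconclusive means mean inhibition reaches that limit but some replicates miss it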;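 further: 0% = plate neutral control median and 100% = total signal loss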
S100A4 MyoIIA – S100A4-myosin IIA interaction inhibition; P26447; S100A4/TAMRA-MyoIIA peptide fluorescence polarization; inhibition, % at 10.7 µM; 0.14% of 360,000 active;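 active means mean inhibition of at least 70% across replicates, with every replicate also reaching that level; inconclusive means mean inhibition reaches 70% but some replicates fall short; inactive means mean inhibition below 70%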
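Compound dosing: one dose per compound; test system: human S100A4 monomer with TAMRA-labelled myosin IIA peptide; probe or stimulus: TAMRA-labelled myosin IIA heavy-chain peptide probe, 5 nM; medium: HEPES buffer with Ca2+, pH 7.2; schedule: 5 min incubation before reading; benchmarks: neutral control DMSO, positive control TFP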
RAD54 inh – inhibitors of human RAD54 branch migration | 0.14% of 360,000 active | RAD54 Holliday junction branch migration, FAM/BHQ fluorescence | inhibition, % at 10.4 µM | AID 602329;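 active means mean normalized replicate activity at least 40 and at least half of replicates scoring 40 or more; inconclusive means only one of the two criteria met; inactive means mean below 40 and under half of replicates reaching 40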;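 further: 0% = median of neutral control wells and 100% = median of positive control wells; inhibitors cause a drop in the FAM fluorescence signal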
Target sequence (Q92698 whole entry, looked up): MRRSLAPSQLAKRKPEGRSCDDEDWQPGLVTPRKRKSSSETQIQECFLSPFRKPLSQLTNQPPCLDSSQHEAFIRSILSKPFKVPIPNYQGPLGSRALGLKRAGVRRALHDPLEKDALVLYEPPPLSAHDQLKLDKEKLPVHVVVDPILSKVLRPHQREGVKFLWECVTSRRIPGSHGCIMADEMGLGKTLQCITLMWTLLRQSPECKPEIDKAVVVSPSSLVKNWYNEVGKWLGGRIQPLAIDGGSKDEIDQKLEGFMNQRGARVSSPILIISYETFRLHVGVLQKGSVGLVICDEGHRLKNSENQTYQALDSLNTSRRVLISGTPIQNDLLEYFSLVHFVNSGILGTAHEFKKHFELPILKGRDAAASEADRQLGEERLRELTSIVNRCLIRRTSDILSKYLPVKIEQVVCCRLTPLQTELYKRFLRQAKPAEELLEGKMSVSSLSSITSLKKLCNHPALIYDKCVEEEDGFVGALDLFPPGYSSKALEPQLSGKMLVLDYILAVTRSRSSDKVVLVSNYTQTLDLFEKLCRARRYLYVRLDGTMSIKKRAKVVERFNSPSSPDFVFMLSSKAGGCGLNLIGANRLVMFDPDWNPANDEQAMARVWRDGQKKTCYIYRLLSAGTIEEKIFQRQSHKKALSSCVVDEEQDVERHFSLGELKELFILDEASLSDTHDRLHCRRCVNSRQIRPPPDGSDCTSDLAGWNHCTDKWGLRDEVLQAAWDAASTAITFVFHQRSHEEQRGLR
Active calls of the source: *; i = inactive; ? = inconclusive; . = no result given; + = active, no number. An excerpt weighted towards active compounds, which were near 1.3% of everything screened.

SMILES | XiGFP reactiv | Casp6 inh | RAD52 inh | AF4-AF9 inh | S100A4 MyoIIA | RAD54 inh
CC(=O)N(C)C[C@@H]1Oc2cc(C#CCC(C)C)ccc2S(=O)(=O)N([C@H](C)CO)C[C@@H]1C | -1 | -4 | 18 | 1 | 114* | -1
COc1ccccc1C(=O)Nc1ccc2c(c1)C(=O)N(C)C[C@@H](OC)[C@H](C)CN(C)[C@H](C)CO2 | 0 | -1 | -12 | -1 | 15 | -7
C/C(CC(=O)Nc1cc(C)ccn1)=N\NC(=O)c1cccc(C)c1O | 1 | 53* | 1 | 4 | -7 | 8
COc1ccc(S(=O)(=O)Nc2ccc3c(c2)C(=O)N([C@H](C)CO)C[C@H](C)[C@@H](CN(C)C(=O)Nc2ccccc2)OCCCC[C@H](C)O3)cc1 | 0 | . | . | . | . | -2
Cc1noc(C)c1NC(=O)N(C)C[C@H]1Oc2c(NC(=O)CCCCCC(=O)Nc3ccccc3N)cccc2C(=O)N([C@@H](C)CO)C[C@H]1C | -1 | -2 | 5 | 3 | 76* | .
C[C@@H](O)C#Cc1ccc([C@H]2[C@@H](CO)N3CCCCN(CC4CCOCC4)C[C@H]23)cc1 | 0 | -1 | -7 | 5 | -13 | 0
C/C=C/c1cnc2c(c1)C(=O)N([C@H](C)CO)C[C@H](C)[C@H](CN(C)S(=O)(=O)c1cn(C)cn1)O2 | 0 | 0 | 5 | -6 | -1 | 3
COc1cccc(-c2ccc3c(c2)[C@H]2[C@H](CCN2C(=O)c2ccc4c(c2)OCO4)[C@H](CO)N3C)c1 | 0 | 0 | -3 | -1 | 98* | -1
CCCNC(=O)C[C@H]1CC[C@H]2[C@@H](COC[C@@H](O)CN2C(=O)CC)O1 | 0 | 5 | -5 | -2 | -1 | 4
C[C@H]1CN([C@@H](C)CO)C(=O)c2cc(C#CCN(C)C)cnc2O[C@H]1CN(C)C(=O)c1ccc(F)cc1 | 0 | 0 | -32 | -1 | 0 | 6
C/C(=N/NC(N)=S)c1cc2ccc(O)cc2oc1=O | 0 | 42* | -143 | -46 | -9 | -19
CN(C)CC#Cc1ccc([C@H]2[C@@H](CO)N3CCCCN(S(=O)(=O)c4ccccc4F)C[C@@H]23)cc1 | 0 | . | . | . | . | .
COCC#Cc1cnc2c(c1)C(=O)N([C@H](C)CO)C[C@H](C)[C@@H](CN(C)C(=O)c1cccc(F)c1)O2 | 0 | -8 | 1 | -3 | 1 | -5
Cc1cccc(-c2ccc(C3[C@@H]4CN(Cc5cccnc5)C[C@H]3N4)cc2)c1 (stereo not given in full) | 0 | 2 | 24 | -3 | 12 | .
Cc1ccc(S(=O)(=O)Nc2ccc3c(c2)C(=O)N([C@@H](C)CO)C[C@@H](C)[C@H](CN(C)S(=O)(=O)c2ccc(C)cc2)OCCCC[C@H](C)O3)cc1 | 0 | -1 | -29 | -9 | 5 | -4
COc1cccc(NC(=O)N(C)C[C@H]2Oc3cc(-c4ccccc4F)ccc3S(=O)(=O)N([C@H](C)CO)C[C@@H]2C)c1 | 0 | 3 | 14 | 1 | -7 | -2
CNC[C@H]1Oc2ccc(NS(=O)(=O)c3c(C)noc3C)cc2C(=O)N([C@@H](C)CO)C[C@H]1C | -1 | -1 | 10 | -6 | -3 | -3
O=C(COC(=O)c1ccc([N+](=O)[O-])o1)Nc1ccc2c(c1)OC(F)(F)O2 | 0 | 56* | -16 | 0 | -3 | 2
C[C@@H]1CN([C@@H](C)CO)C(=O)c2cccc(NC(=O)Nc3ccc(C(F)(F)F)cc3)c2O[C@H]1CN(C)S(=O)(=O)c1ccccc1 | 0 | . | . | . | . | .
N=C1/C(=C\c2coc3ccc(O)cc3c2=O)C(=O)N=C2SC=CN12 | 0 | 42* | i | ? | -10 | .
O=c1cc(-c2ccccc2)oc2ccc(Cl)cc12 | 0 | -5 | -11 | -1 | 0 | .
CCOC(=O)/C(=C/C=C1\Sc2ccccc2N1CC)C(C)=O | . | . | . | . | . | -231
O=C(NCC[C@H]1CC[C@H](NS(=O)(=O)c2ccc(Cl)cc2)[C@H](CO)O1)Nc1ccc(F)cc1 | 1 | -75 | 16 | 30* | 5 | .
Cc1ccccc1S(=O)(=O)N1CCCCN2[C@@H](CO)[C@H](c3ccc(-c4ccccc4)cc3)[C@@H]2C1 | . | -2 | 71* | -1 | -11 | 1
C[C@@H]1CN([C@@H](C)CO)C(=O)c2cccc(NC(=O)C3CCOCC3)c2O[C@@H]1CN(C)Cc1ccncc1 | -1 | 1 | -2 | 44* | -3 | -1
SMILES | XiGFP reactiv | Casp6 inh | RAD52 inh | AF4-AF9 inh | S100A4 MyoIIA | RAD54 inh
CC[n+]1c(/C=C2\Sc3ccccc3N2C)ccc2cccc(C)c21 | 105* | 10 | i | 19 | -11 | i
CC(=O)N1[C@@H]2CN(S(C)(=O)=O)C[C@H]1C2c1ccccc1 (stereo not given in full) | 0 | . | . | . | . | .
C[C@@H]1CN([C@@H](C)CO)C(=O)c2cccc(NS(=O)(=O)c3ccc(F)cc3)c2O[C@H]1CN(C)Cc1ccc(-c2ccccc2)cc1 | 0 | . | 7 | 2 | 58 | 5
Cc1nc2ccc(NC(=O)CCC3CCCC3)cc2s1 | 0 | 81* | -25 | -2 | -2 | 4
Cn1cc(/C=C/c2cc[n+](C)cc2)c2cc(Cl)ccc21 | 49* | -23 | i | 8 | -8 | -344
COCC(=O)N1CC2(C1)CN(Cc1cccc(Cl)c1)[C@@H](CO)c1[nH]c3cc(OC)ccc3c12 | 0 | -2 | -51 | 0 | -1 | .
O=C(C[C@@H]1C=C[C@@H](NS(=O)(=O)c2cccc(F)c2)[C@@H](CO)O1)NCc1ccc2c(c1)OCO2 | 0 | -1 | 5 | 2 | 83* | -1
CCOC(=O)N1CCN(S(=O)(=O)c2ccc(C(=O)N(CCCN(C)C)c3nc4c(C)c(C)ccc4s3)cc2)CC1 | 0 | -6 | 33 | 26* | -2 | 17
C[C@H]1CCCCO[C@@H](CN(C)C(=O)Nc2ccccc2)[C@@H](C)CN([C@@H](C)CO)C(=O)c2cc(NS(=O)(=O)c3ccc(F)cc3)ccc2O1 | 0 | . | . | . | . | .
C[C@@H]1CN([C@H](C)CO)C(=O)Cc2cc(NC(=O)CCCN(C)C)ccc2O[C@H]1CN(C)Cc1ccc(-c2ccccc2)cc1 | -1 | 4 | 73* | 7 | -4 | 12
CO[C@H]1CN(C)C(=O)c2cc(NC(C)=O)ccc2OC[C@@H](C)N(Cc2cccnc2)C[C@H]1C | 0 | . | . | . | . | 1
Cc1noc(C)c1S(=O)(=O)Nc1ccc2c(c1)C(=O)N([C@H](C)CO)C[C@H](C)[C@@H](CN(C)S(=O)(=O)c1c(C)noc1C)O2 | 0 | . | . | . | . | .
CCCC[n+]1ccn(C2=C([O-])c3ccccc3C(=O)/C2=N\S(=O)(=O)c2ccccc2)c1 | . | . | . | . | . | 5
